From PubChem BioAssay
Inconclusive results are not listed.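 The calls were made as follows, unless noted: active = cell viability at or below a set limit in both duplicate runs, the limit being the all-compound median minus 4 SD (cut at about 23% in these data, passing the limit was not always enough); inconclusive = no clear call, values can overlap the other calls; inactive = the rest.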

What was measured:
[1] = OD615 S. cerevisiae growth inhibition, permissive medium, pilot counter-assay, permissive growth control for S. cerevisiae lifespan shortening project (AID 705;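 active = growth inhibition above 25% in both replicates, a cutoff set 3 SD above the mean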); conditions: OD615, 24 h, at 10 µM, hits give high values
Procedure, shortened: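 Material: engineered DeaD yeast; compound dosing: one dose 10 µM, DMSO 0.25% final; measure: yeast growth inhibition indicated by reduced 24 h OD615; detection: OD615 turbidity read; incubation: cells pre-grown 4 h, then 24 h compound exposure, 30 °C humidified; medium: permissive synthetic complete medium with raffinose and galactose carbon sources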

[2] = Restrictive medium S. cerevisiae growth inhibition, OD615, pilot screen of yeast lifespan reduction project, restrictive growth control (AID 706;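 active = growth inhibition above a set limit, 3 SD over mean compound inhibition, in both replicates, cut at about 43% in these data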;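 also: modified DeaD lifespan yeast strain shifted to restrictive glucose medium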); conditions: OD615, 48 h, at 10 µM, hits give high values
Procedure, shortened: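 material = engineered S. cerevisiae DeaD strain | medium = glucose-based CSMM-D restrictive medium | times = 4 h pre-incubation, 48 h exposure at 30 °C | technique = OD615 absorbance reading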

[3] = viability gain of MRP-1-high H69AR cells under doxorubicin, pilot screen, MRP-1 activator project, CellTiter-Glo, duplicate (AID 807;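 active = viability increase at or above a cutoff of the median across tested compounds plus 3 SD, cut at about 8.5% in these data, passing the limit was not always enough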;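 also: compound pretreatment 18-22 h then 72 h combined with doxorubicin; 0% = doxorubicin alone and 100% = vehicle without doxorubicin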); conditions: H69AR viability with doxorubicin, CellTiter-Glo luminescence; at 10 µM; hits give high values
[4] = growth suppression of beta-catenin knockout HCT116, pilot screen, human colon tumor cells (AID 823); conditions: CellTiter-Glo, 60 h, at 10 µM, hits give low values;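 also: 0% = wells killed by 20 µM Hyamine and 100% = untreated DMSO cell wells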
[5] = growth suppression of PTEN-deleted HCT116, pilot screen, cell-based, HCT116 clonal line, CellTiter-Glo (AID 824;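 active = viability at or below 27.92% in each of two runs, the all-compound median minus 4 SD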;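 also: 0% = 20 µM Hyamine control and 100% = vehicle cell control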); conditions: 60 h, at 10 µM, hits give low values
[6] = inhibitors of the yeast RAM network, pilot screen, dse1pr::URA3 reporter, 5-FOA selection (AID 869;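 active = inhibition over a set limit, the all-compound mean plus 3 SD, in both replicate runs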;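 also: 0% = DMSO wells with no growth and 100% = 10 µM 1-NA-PP1 with full growth; RAM network block rescues cells from 5-FOA so hits raise OD615 growth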); conditions: S. cerevisiae dse1pr::URA3 5-FOA growth, OD615, 2 d; at 10 µM; hits give high values; strain carries analog-sensitive mutant Cbk1 kinase
[7] = RAM signaling pathway blockade in yeast – S. cerevisiae, Pdr1DBD-CYC8 efflux-inhibited sensitized strain, primary screen (AID 1298;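 active = RAM network inhibition above 8.4% in each of two replicates, 3 SD over the compound average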;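 also: 0% = DMSO untreated cells without growth and 100% = 10 µM 1-NA-PP1 full growth; higher means more yeast growth rescued from 5-FOA killing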); conditions: S. cerevisiae cbk1-as DSE1-URA3 strain, 5-FOA growth OD615, 2 d; at 50 µM; hits give high values

Cc1ccc(-c2nc(CS(=O)CC(=O)NCCN3CCCC3)c(C)o2)cc1 (stereo not drawn)
inactive: growth inhibition [1] -8.03% | growth inhibition [2] -5.56% | viability increase [3] -2.7% | viability [4] 86.4% | viability [5] 99.3% | inhibition [6] 0.18% | RAM network inhibition [7] 0.43%

CN(C)c1nc(N)nc(-c2ccco2)n1
inactive: growth inhibition [1] 3.19% | growth inhibition [2] 14.2% | viability increase [3] 0.01% | viability [4] 93.7% | viability [5] 103% | inhibition [6] 0.535% | RAM network inhibition [7] 0.21%

CCOC(=O)NC(Nc1nnc(SCC)s1)(C(F)(F)F)C(F)(F)F
inactive: growth inhibition [1] -3.14% | growth inhibition [2] 2.81% | viability increase [3] -2.85% | viability [4] 89.8% | viability [5] 91% | inhibition [6] 1.5% | RAM network inhibition [7] 3.2%

CSC1=C(C#N)C(c2ccc(C(C)C)cc2)CC(=O)N1 (stereo not drawn)
inactive: growth inhibition [1] -4.75% | growth inhibition [2] -18.3% | viability increase [3] 0.04% | viability [4] 99.6% | viability [5] 91% | inhibition [6] 2% | RAM network inhibition [7] 1.87%

O=C(NCCn1ccc2ccccc21)C1CCCCC1
inactive: growth inhibition [1] -13.3% | growth inhibition [2] -15.1% | viability increase [3] -0.84% | viability [4] 87.7% | viability [5] 87.2% | inhibition [6] 2.12% | RAM network inhibition [7] 2.92%

COCCNC(=O)CN(c1ccccc1OC)S(C)(=O)=O
inactive: growth inhibition [1] -6.76% | growth inhibition [2] 1.17% | viability increase [3] 0.7% | viability [4] 101% | viability [5] 101% | inhibition [6] 2.75% | RAM network inhibition [7] 0.67%

CCc1c(C)nc2[nH]nc(-c3ccccc3)n2c1=O
inactive: growth inhibition [1] -20.2% | growth inhibition [2] -10.2% | viability increase [3] 0.32% | viability [4] 96.2% | viability [5] 99.1% | inhibition [6] 1.69% | RAM network inhibition [7] 4.8%

COc1ccc(C(=O)Oc2ccc3c(c2)OCO3)cc1OC
inactive: growth inhibition [1] -6.54% | growth inhibition [2] -4.45% | viability increase [3] -0.06% | viability [4] 85.9% | viability [5] 100% | inhibition [6] 1.68% | RAM network inhibition [7] 3.32%

CCCCn1c(CCNC(=O)CC)nc2ccccc21
inactive: growth inhibition [1] -8.93% | growth inhibition [2] -5.17% | viability increase [3] -1.11% | viability [4] 98.8% | viability [5] 101% | inhibition [6] 1.86% | RAM network inhibition [7] 5.26%

COc1ccc(S(=O)(=O)NCc2cn3c(C)csc3n2)cc1F
inactive: growth inhibition [1] -21% | growth inhibition [2] -8.7% | viability increase [3] 0.05% | viability [4] 94.1% | viability [5] 93.3% | inhibition [6] 0.86% | RAM network inhibition [7] -0.48%

CCc1ccc(C2CC(c3ccc(Cl)cc3)n3nc(N)nc3N2)cc1 (stereo not drawn)
inactive: growth inhibition [1] 3.64% | growth inhibition [2] 17.7% | viability increase [3] 1.85% | viability [4] 101% | viability [5] 90.4% | inhibition [6] 1.53% | RAM network inhibition [7] 2.02%

O=C(c1cnn2c(C(F)(F)F)cc(-c3ccco3)nc12)N1CCCCCC1
inactive: growth inhibition [1] -14.5% | growth inhibition [2] -11.4% | viability increase [3] -4.15% | viability [4] 91.3% | viability [5] 91.5% | inhibition [6] 0.705% | RAM network inhibition [7] 1.5%

Cc1cccc(C2Nc3ccccc3C(=O)N2c2ccccc2)n1 (stereo not drawn)
inactive: growth inhibition [1] -13.9% | growth inhibition [2] -8.88% | viability increase [3] -2.08% | viability [4] 94.1% | viability [5] 101% | inhibition [6] 2.28% | RAM network inhibition [7] 2.46%

O=C(CSc1nc2ccccc2c(=O)[nH]1)N1CCCCC1
inactive: growth inhibition [1] -16.2% | growth inhibition [2] -5.08% | viability increase [3] -2.69% | viability [4] 98.7% | viability [5] 84.7% | inhibition [6] 0.395% | RAM network inhibition [7] -0.51%

COc1ccc(S(=O)(=O)Cc2ccc(C(=O)N3CCC(C(N)=O)CC3)o2)cc1
inactive: growth inhibition [1] -3.35% | growth inhibition [2] 0.07% | viability increase [3] -0.31% | viability [4] 76% | viability [5] 93.5% | inhibition [6] 2.22% | RAM network inhibition [7] 4.37%

Nc1nc(SCc2ccc(Cl)cc2)ns1
inactive: growth inhibition [1] 10.4% | growth inhibition [2] 7.05% | viability increase [3] 1.03% | viability [4] 98.4% | viability [5] 89.2% | inhibition [6] 0.695% | RAM network inhibition [7] 0.78%

COc1ccc(C)cc1NC(=O)CN(c1ccc(F)cc1)S(C)(=O)=O
inactive: growth inhibition [1] -20.5% | growth inhibition [2] -18.5% | viability increase [3] -1.76% | viability [4] 92.4% | viability [5] 103% | inhibition [6] 1.31% | RAM network inhibition [7] 4.09%

Cc1ccc(N(C(C)C(=O)O)S(=O)(=O)c2c(C)[nH]c(=O)[nH]c2=O)cc1 (stereo not drawn)
inactive: growth inhibition [1] 1.15% | growth inhibition [2] 11.8% | viability increase [3] -0.92% | viability [4] 102% | viability [5] 94.5% | inhibition [6] 0.555% | RAM network inhibition [7] -0.47%

O=C(OCCNc1ncc(C(F)(F)F)cc1Cl)c1ccc(S(=O)(=O)N2CCOCC2)cc1
inactive: growth inhibition [1] -5% | growth inhibition [2] -18.4% | viability increase [3] -2.03% | viability [4] 88.8% | viability [5] 97.9% | inhibition [6] 1.17% | RAM network inhibition [7] 9.46%

CCOc1ccc(NC(=O)c2ccc(S(=O)(=O)N(C)C)cc2)cc1
inactive: growth inhibition [1] -12.8% | growth inhibition [2] -7.66% | viability increase [3] 0.26% | viability [4] 102% | viability [5] 92.4% | inhibition [6] 1.32% | RAM network inhibition [7] 1.71%

Cc1cccc(-n2ncc3c(N4CCOCC4)ncnc32)c1
inactive: growth inhibition [1] 6.08% | growth inhibition [2] 17.2% | viability increase [3] -0.68% | viability [4] 101% | viability [5] 90.5% | inhibition [6] 1.59% | RAM network inhibition [7] 0.06%

O=C(CN1CCOc2ccccc21)N1CCCC1
inactive: growth inhibition [1] -21.1% | growth inhibition [2] -8.8% | viability increase [3] -5.56% | viability [4] 100% | viability [5] 90.5% | inhibition [6] 0.98% | RAM network inhibition [7] 1.32%

OCCCc1nc2ccccc2n1CCOc1ccccc1
inactive: growth inhibition [1] -10.4% | growth inhibition [2] 12.7% | viability increase [3] -0.86% | viability [4] 88.5% | viability [5] 94.6% | inhibition [6] 0.595% | RAM network inhibition [7] 2.86%

CCOc1ccc(S(=O)(=O)N(CC(=O)O)c2ccccc2)cc1
inactive: growth inhibition [1] -1.83% | growth inhibition [2] -7.26% | viability increase [3] -2.11% | viability [4] 102% | viability [5] 93.6% | inhibition [6] 1.07% | RAM network inhibition [7] 2.61%
